Columns and labels:
[1] = test system: Escherichia coli; assay: Antibacterial activity against Escherichia coli ATCC 25922 at 1 mg/mL after 24 hrs by agar-well diffusion method; format: functional; conditions: ATCC 25922, 24 h, read-out: IZ
In short: (§1)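 Well diffusion on Mueller-Hinton agar seeded with 24 h old cultures. Test compounds dissolved in DMSO at 1, 0.5 and 0.25 mg/mL. 6 mm wells were punched with a sterile cork borer, test solutions added, and plates incubated 24 h at 37 °C.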

[2] = test system: Staphylococcus aureus; assay: Antibacterial activity against Staphylococcus aureus ATCC 25923 at 1 mg/mL after 24 hrs by agar-well diffusion method; format: functional; conditions: ATCC 25923, 24 h, read-out: IZ; in short: as §1
[3] = test system: Pseudomonas aeruginosa; assay: Antibacterial activity against Pseudomonas aeruginosa ATCC 27853 at 1 mg/mL after 24 hrs by agar-well diffusion method; format: functional; conditions: ATCC 27853, 24 h, read-out: IZ; in short: as §1
[4] = test system: Escherichia coli; assay: Antibacterial activity against Escherichia coli ATCC 25922 at 0.5 mg/mL after 24 hrs by agar-well diffusion method; format: functional; conditions: ATCC 25922, 24 h, read-out: IZ; in short: as §1
[5] = test system: Staphylococcus aureus; assay: Antibacterial activity against Staphylococcus aureus ATCC 25923 at 0.5 mg/mL after 24 hrs by agar-well diffusion method; format: functional; conditions: ATCC 25923, 24 h, read-out: IZ; in short: as §1
[6] = test system: Pseudomonas aeruginosa; assay: Antibacterial activity against Pseudomonas aeruginosa ATCC 27853 at 0.5 mg/mL after 24 hrs by agar-well diffusion method; format: functional; conditions: ATCC 27853, 24 h, read-out: IZ; in short: as §1
[7] = test system: Escherichia coli; assay: Antibacterial activity against Escherichia coli ATCC 25922 at 0.25 mg/mL after 24 hrs by agar-well diffusion method; format: functional; conditions: ATCC 25922, 24 h, read-out: IZ; in short: as §1
[8] = test system: Staphylococcus aureus; assay: Antibacterial activity against Staphylococcus aureus ATCC 25923 at 0.25 mg/mL after 24 hrs by agar-well diffusion method; format: functional; conditions: ATCC 25923, 24 h, read-out: IZ; in short: as §1
[9] = test system: Pseudomonas aeruginosa; assay: Antibacterial activity against Pseudomonas aeruginosa ATCC 27853 at 0.25 mg/mL after 24 hrs by agar-well diffusion method; format: functional; conditions: ATCC 27853, 24 h, read-out: IZ; in short: as §1
[10] = test system: Aspergillus flavus; assay: Antifungal activity against Aspergillus flavus MTCC 3306 at 1 mg/mL after 72 hrs by agar-well diffusion method; format: functional; conditions: MTCC 3306, 72 h, read-out: DIZ
In short: (§2)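 Fungal spore suspensions made in normal saline were spread onto agar adjusted to pH 5.7, then dried 1 h at 37 °C. Wells were cut and loaded with test compounds in DMSO at different concentrations, with a DMSO control. Plates run in triplicate at 25 °C for 72 h. Read-out was inhibition zone diameter.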

[11] = Antifungal activity against Chrysosporium keratinophilum MTCC 2827 at 1 mg/mL after 72 hrs by agar-well diffusion method; format: functional; in short: as §2
[12] = test system: Candida albicans; assay: Antifungal activity against Candida albicans MTCC 3017 at 1 mg/mL after 72 hrs by agar-well diffusion method; format: functional; conditions: MTCC 3017, 72 h, read-out: DIZ; in short: as §2
[13] = test system: Aspergillus flavus; assay: Antifungal activity against Aspergillus flavus MTCC 3306 at 0.5 mg/mL after 72 hrs by agar-well diffusion method; format: functional; conditions: MTCC 3306, 72 h, read-out: DIZ; in short: as §2
[14] = Antifungal activity against Chrysosporium keratinophilum MTCC 2827 at 0.5 mg/mL after 72 hrs by agar-well diffusion method; format: functional; in short: as §2
[15] = test system: Candida albicans; assay: Antifungal activity against Candida albicans MTCC 3017 at 0.5 mg/mL after 72 hrs by agar-well diffusion method; format: functional; conditions: MTCC 3017, 72 h, read-out: DIZ; in short: as §2
[16] = test system: Aspergillus flavus; assay: Antifungal activity against Aspergillus flavus MTCC 3306 at 0.25 mg/mL after 72 hrs by agar-well diffusion method; format: functional; conditions: MTCC 3306, 72 h, read-out: DIZ; in short: as §2
[17] = Antifungal activity against Chrysosporium keratinophilum MTCC 2827 at 0.25 mg/mL after 72 hrs by agar-well diffusion method; format: functional; in short: as §2
[18] = test system: Candida albicans; assay: Antifungal activity against Candida albicans MTCC 3017 at 0.25 mg/mL after 72 hrs by agar-well diffusion method; format: functional; conditions: MTCC 3017, 72 h, read-out: DIZ; in short: as §2
[19] = test system: Radical scavenging activity; assay: Antioxidant activity assessed as DPPH free radical scavenging activity at 100 uM after 30 mins; format: functional
In short: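 Sample brought to 1 mL with MeOH and mixed with 3 mL fresh 0.1 mM DPPH. Kept 30 min in the dark, then absorbance read at 517 nm. A DPPH control without sample was included. Scavenging (%) = [(Abs control − Abs sample)/Abs control] × 100.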

[20] = test system: Mus musculus; assay: Acute toxicity in Swiss albino mouse assessed as behavioral changes up to 3000 mg/kg, po in single dose measured up to 24 hrs; format: organism-based; parameters: dose 3000 mg/kg, route oral; conditions: in vivo
In short: (§3)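 Single oral dose per OECD acute oral toxicity guidelines, 250 to 3000 mg/kg, given as a fine suspension in double distilled water with Tween 80. Toxic symptoms and behavioral changes observed continuously for 4 h, then at 8, 12 and 24 h; deaths recorded.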

[21] = test system: Mus musculus; assay: Acute toxicity in Swiss albino mouse assessed as mortality up to 3000 mg/kg, po in single dose measured up to 24 hrs; format: organism-based; parameters: dose 3000 mg/kg, route oral; conditions: in vivo; in short: as §3
[22] = test system: Mus musculus; assay: Acute toxicity in Swiss albino mouse assessed as behavioral changes at >2000 mg/kg, po in single dose measured up to 24 hrs; format: organism-based; conditions: in vivo; in short: as §3
[23] = test system: Mus musculus; assay: Acute toxicity in Swiss albino mouse assessed as mortality at >2000 mg/kg, po in single dose measured up to 24 hrs; format: organism-based; conditions: in vivo; in short: as §3

Structure (SMILES)	zone of inhibition at 1000 µg/mL [1] [mm]	zone of inhibition at 1000 µg/mL [2] [mm]	zone of inhibition at 1000 µg/mL [3] [mm]	zone of inhibition at 500 µg/mL [4] [mm]	zone of inhibition at 500 µg/mL [5] [mm]	zone of inhibition at 500 µg/mL [6] [mm]	zone of inhibition at 250 µg/mL [7] [mm]	zone of inhibition at 250 µg/mL [8] [mm]	zone of inhibition at 250 µg/mL [9] [mm]	zone of inhibition at 1000 µg/mL [10] [mm]	inhibition zone (IZ) [11] [mm]	zone of inhibition at 1000 µg/mL [12] [mm]	zone of inhibition at 500 µg/mL [13] [mm]	inhibition zone (IZ) [14] [mm]	zone of inhibition at 500 µg/mL [15] [mm]	zone of inhibition at 250 µg/mL [16] [mm]	inhibition zone (IZ) [17] [mm]	zone of inhibition at 250 µg/mL [18] [mm]	Activity [19] [%]	Activity [20]	further results
CCOC(=O)C1=C(C)NC(C)=C(C(=O)OCC)C1c1c[nH]nc1-c1ccc(-c2ccccc2)cc1	13	16	17	10	12	13	7	10	11	5	3	6	2	0	4	1	0	2	65.3	Non-toxic	Activity [21]: Non-toxic
CCOC(=O)C1=C(C)NC(C)=C(C(=O)OCC)C1c1c[nH]nc1-c1ccc(Cl)cc1	17	15	16	12	10	13	10	8	10	2	3	4	0	0	2	0	0	0	62.3		Activity [22]: Toxic; Activity [23]: Toxic
CCOC(=O)C1=C(C)NC(C)=C(C(=O)OCC)C1c1c[nH]nc1-c1ccc(SC)cc1	17	16	14	12	12	11	9	10	8	0	0	0	0	0	0	0	0	0	61.1	Non-toxic	Activity [21]: Non-toxic

— ChEMBL document CHEMBL1909541, “Hantzsch reaction: synthesis and characterization of some new 1,4-dihydropyridine derivatives as potent antimicrobial and antioxidant agents” (Eur J Med Chem, 2011)
